Source: PubChem
RGS4 act – potentiators or activators of RGS4. HEK293 M3R/inducible RGS4, carbachol calcium flux Fluo4; active compounds read low. B-score at 10 µM. 310,000 tested, 0.92% active. AID 463111;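 active = B-score of the integrated calcium signal more than 4 SD below the library mean, with starting fluorescence not abnormally high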;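 also: negative B-score means reduced calcium response which marks RGS4 activation or potentiation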
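Material: Inducible-RGS4 HEK293 cells carrying M3 receptor; also added: carbachol at ECmax as muscarinic agonist stimulus; incubation: compound preincubation 20 min at room temperature before agonist; signal: Fluo4-AM (2 µM) calcium-flux fluorescence, kinetic read; measure: integrated calcium ratio converted to B score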
MrgX1 PAM – human MrgX1 positive allosteric modulation, primary screen; AID 588675; Q96LB2; MrgX1-HEK293, Fluo-4 calcium flux, FDSS; active compounds read high; B-score at 10 µM; 310,000 tested, 0.63% active;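 active = plate-corrected calcium response at least 3 library SD above typical, normal starting fluorescence, not activating the receptor alone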;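 also: compound read alongside a low EC10 to EC30 dose of BAM8-22 agonist; peak minus trough fluorescence over baseline measured at the second addition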
Target sequence (Q96LB2 whole entry, looked up): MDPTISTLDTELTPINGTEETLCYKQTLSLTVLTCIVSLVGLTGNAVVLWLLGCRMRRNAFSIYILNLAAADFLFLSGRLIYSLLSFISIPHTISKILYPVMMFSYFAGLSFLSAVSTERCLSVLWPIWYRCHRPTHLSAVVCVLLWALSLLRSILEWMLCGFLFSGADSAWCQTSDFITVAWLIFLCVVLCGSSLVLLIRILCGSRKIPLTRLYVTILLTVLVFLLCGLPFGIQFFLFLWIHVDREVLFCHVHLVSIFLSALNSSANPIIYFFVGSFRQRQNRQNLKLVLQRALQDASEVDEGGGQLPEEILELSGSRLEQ
MrgX1 antag – antagonists of human MrgX1 receptor | AID 588676 | 310,000 tested, 1.3% active | MRGX1-HEK293 calcium flux, Fluo-4, BAM8-22 antagonism; active compounds read low | Q96LB2 | B-score at 10 µM;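 active = calcium-response B-score plate-corrected more than 3 library SD below zero, starting fluorescence within 5 deviations, no agonist response on first addition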;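 also: peak minus trough fluorescence over baseline after final BAM8-22 challenge near maximal dose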
RGS4 block – human RGS4 inhibition | P49798 | HEK293 M3R/RGS4 inducible, Fluo-4 calcium flux; active compounds read high; triggered by carbachol at its EC20 | B-score at 10 µM | 310,000 tested, 0.45% active | AID 463165;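 active = B-score, a plate-corrected calcium signal, over three deviations above library mean, with baseline fluorescence within five deviations of library mean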;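 also: RGS4 expression induced by doxycycline in cells with stable M3 receptor; B-score is computed from the integrated fluorescence ratio over baseline after carbachol; higher B-score means a larger calcium signal and so more RGS4 inhibition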
Target sequence (P49798 whole entry, looked up): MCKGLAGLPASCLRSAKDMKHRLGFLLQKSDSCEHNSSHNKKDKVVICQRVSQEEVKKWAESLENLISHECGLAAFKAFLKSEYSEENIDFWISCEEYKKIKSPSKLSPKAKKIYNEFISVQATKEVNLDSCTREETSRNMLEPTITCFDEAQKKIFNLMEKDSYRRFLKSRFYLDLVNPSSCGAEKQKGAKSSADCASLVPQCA
MrgX1 ag – agonists of human MrgX1 receptor | MrgX1-HEK293 cells, Fluo-4 calcium fluorescence, agonist mode; active compounds read high | 310,000 tested, 0.44% active | Q96LB2 | B-score at 10 µM;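 active = calcium response B-score plate-corrected fluorescence ratio at least 3 library SD, with starting fluorescence B-score inside 5 SD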
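Material: MrgX1-expressing HEK293 cells / Dosing: compound as first of three additions / Incubation: overnight seeding, then 1 h dark dye loading / Signal: Fluo-4 NW calcium fluorescence / Evaluation: B-scored fluorescence response ratio / Benchmarks: positive and negative control wells on each plate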
MrgX1 PAM conf – human MrgX1 positive allosteric modulation, re-confirmation | MrgX1-HEK293, Fluo-4 calcium fluorescence, FDSS | 1,200 tested, 13% active | shares compounds with MrgX1 PAM | activation (ratio percentage), % at 10 µM;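 active = ratio at least 3 SD above the weak peptide control, stable starting fluorescence, no direct agonism earlier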;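 also: compound followed by low BAM8-22 agonist challenge near EC20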
MrgX1 antag conf – confirmation of human MrgX1 receptor antagonists; shares compounds with MrgX1 antag; MrgX1-HEK293, BAM8-22 calcium flux, Fluo-4; active compounds read low; remaining BAM8-22 calcium response % of control (active compounds read low), % at 10 µM; 2,300 tested, 19% active;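 active = remaining agonist calcium response no higher than 100% minus 3 SD of agonist-only control wells, with starting fluorescence near control levels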;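 also: agonist BAM8-22 given at a near maximal EC90 to ECmax level; peak minus minimum fluorescence divided by baseline after agonist addition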
HEK293 Ca flux – counter-screen for MrgX1 antagonists: effect in parental HEK293 cells; Fluo-4 calcium fluorescence, FDSS; fluorescence ratio F(max-min)/F0 at 10 µM; 4,000 tested, 2% active; shares compounds with MrgX1 antag;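 active = duplicate-averaged calcium fluorescence ratio at least three times the standard deviation of buffer wells, a nonspecific response in parental cells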
HEK293 Ca counter – activity in parental HEK293 cells without MrgX1; parental HEK293 calcium flux, Fluo-4 fluorescence ratio; active compounds read high; shares compounds with MrgX1 antag; AID 624114; 4,000 tested, 0.4% active; fluorescence ratio F(max-min)/F0 at 10 µM;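 active = calcium fluorescence ratio, averaged over duplicates, at least 3 SD of the buffer-well ratio, meaning a nonspecific response in receptor-free cells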;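 also: untransfected parental HEK293 lacking MrgX1 used as counterscreen for MrgX1 allosteric activators; fluorescence change taken during the second addition on a kinetic imager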
HEK293 Ca cntr2 – MrgX1 activator counter-screen hit in parental HEK293 cells; shares compounds with MrgX1 antag; Fluo-4 calcium fluorescence (FDSS); active compounds read high; fluorescence ratio F(max-min)/F0 at 10 µM; 4,000 tested, 8.7% active; AID 624115;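 active = calcium fluorescence ratio at least three times the spread of buffer wells, meaning a non-specific response in parental cells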
A number is an active result; - = inactive; . = no result shown. Sampled rows, rich in hits. Any-hit rate of the full collection: about 3.5%.

SMILES	RGS4 act	MrgX1 PAM	MrgX1 antag	RGS4 block	MrgX1 ag	MrgX1 PAM conf	HEK293 Ca flux	HEK293 Ca counter	HEK293 Ca cntr2	others
Cc1cccc2nc(-c3cccc(NC(=O)c4ccc(Cl)cc4)c3)cn12	-	-	-	-	-	.	.	.	.
O=[N+]([O-])c1c(NCCCO)cc(Sc2ccc(Cl)cc2)c2nonc12	-	-	-	-	-	.	.	.	.
COC(=O)c1sc(NC(=S)NC(=O)c2ccccc2C)nc1C	-	7.26	-	-	-	-	-	-	56.4
CNc1nc2[nH]c(=O)c3c(c2s1)OC(N)=C(C#N)C3c1cccc(F)c1 (stereo not given)	-	17	-	-	-	-	-	-	-
CCOC(=O)/C(C(=Nc1ccccc1)Nc1ccccc1)=C(\C)O	-	7.7	-	-	-	-	-	-	-
CC(CC(=O)N(CCC1=CCCCC1)c1c(N)n(Cc2ccccc2)c(=O)[nH]c1=O)c1ccccc1 (stereo not given)	-	-	-	-	-	.	.	.	.
Clc1ccc(CSc2cc3c(nn2)-c2ccccc2CC3)cc1	-	8	-	-	-	-	-	48	-
COc1ccccc1NC(=O)c1cc2cc(Br)ccc2cc1O	-	8.4	-	-	-	16%	-	-	-
O=C(CNC(=S)NC(=O)c1ccccc1)c1ccccc1	-	-	-	-	-	.	.	.	.
NS(=O)(=O)c1ccc(NC(=O)CSc2ncccn2)cc1	-	15.9	-	-	-	-	-	-	-
O=C1NC2(CCN(Cc3ccccc3)CC2)Oc2ccccc21	-	-	-	-	-	.	.	.	.
C=CCn1c(-c2cc3cccc(OC)c3o2)n[nH]c1=S	-	-	-	-	-	.	.	.	.
CC(=O)N1CCc2cc(Br)cc(S(=O)(=O)NCCN3CCCCC3C)c21 (stereo not given)	-	9.07	-	-	-	-	-	-	-
CCOc1ccc(C(=O)NCC(=O)OCC(=O)N2CCC(C)CC2)cc1	-	8.04	-	-	-	-	-	-	-
CCCCc1ccc(S(=O)(=O)Nc2ccc(C)c(NS(C)(=O)=O)c2)cc1	-	9.7	-	-	-	-	-	-	-
Cc1ccnc(NC(=O)c2ccc(Cl)s2)c1	-	8.48	-	-	-	-	-	-	-
COc1ccc(-n2c(=S)[nH]c3cc(C(=O)Nc4ccc(F)cc4)ccc3c2=O)c(OC)c1	-	-	-	-	-	.	.	.	.
Clc1ccsc1-c1ccc2ccccc2n1	-	-	-	-	-	.	.	.	.
N#C/C(=C/c1ccc(N2CCCCC2)cc1)c1cccc(F)c1	-	-	-	-	-	.	.	.	.
O=S(=O)(Nc1nc2ccccc2s1)c1ccc(Br)s1	-	7.2	-	-	-	-	-	-	-
COC(=O)C(CC(=O)c1ccc(Cl)cc1)c1ccc(C(C)C)cc1 (stereo not given)	-	7.1	-	-	-	-	-	-	-
CCOc1ccccc1CNC(=O)c1ccc2nc(N3CCOCC3)sc2c1	-	-	-	-	-	.	.	.	.
Fc1cccc(-c2cc3nc4c(c(N5CCC6(CC5)OCCO6)n3n2)CCCC4)c1	-	7.6	-	-	-	-	-	-	-
Cc1ccc(-c2nn(-c3ccccc3)cc2CO)cc1	-	38	-	-	-	6.8%	-	-	-
O=C(CCN1CCc2ccccc2C1)Nc1ccc(F)c(F)c1	-	25	-	-	-	-	-	-	-
SMILES	RGS4 act	MrgX1 PAM	MrgX1 antag	RGS4 block	MrgX1 ag	MrgX1 PAM conf	HEK293 Ca flux	HEK293 Ca counter	HEK293 Ca cntr2	others
COc1ccc(CC(=O)Nc2ccccc2Oc2ccccc2)cc1	-	8.26	-	-	-	-	-	-	-
Cc1ccc(C)c(N2CC(O)(c3cccs3)[N+]3=C2CCCC3)c1 (stereo not given)	-	-	-	-	-	.	.	.	.
COC(=O)c1ccc(SCC(=O)NC2CCCCC2)c([N+](=O)[O-])c1	-	-	-	-	-	.	.	.	.
COc1ccc(CC(=O)OCC(=O)Nc2ccc3c(c2)OCO3)cc1	-	10	-	-	-	-	-	-	-
CCCn1c(SCC(=O)Nc2ccccc2Cl)n[nH]c1=O	-	6.6	-	-	-	-	-	-	-
COc1cc(OC)cc(C(=O)NN(CCC#N)C2=NS(=O)(=O)c3ccccc32)c1	-	-	-	-	-	.	.	.	.
Cn1nc(C(F)(F)F)c(-c2ccc(Br)cc2)c1NC(=O)c1ccco1	-	20	-	-	-	-	-	-	-
COc1ccc(C)cc1S(=O)(=O)N1CCCC(C(=O)N2CCN(c3ccccc3F)CC2)C1 (stereo not given)	-	-	-	-	-	.	.	.	.
Cc1c(NC(=S)NC(=O)C2CCCCC2)c(=O)n(-c2ccccc2)n1C	-	-	-	-	-	.	.	.	.
CC12COC3(C(=O)Nc4ccc5ccccc5c4)CC1CCC32C (stereo not given)	-	17.4	-	-	-	-	-	-	-
Cc1cc(=O)[nH]c(SC(C)C(=O)Nc2cccc3ccccc23)n1 (stereo not given)	-	-	-	-	-	.	.	.	.
Cc1cccc(Oc2ncnc3oc(-c4ccccc4)cc23)c1C	-	12	-	-	-	7.6%	-	-	-
COc1ccccc1Cn1c(=O)oc2ccc(C)cc21	-	-	-	-	-	.	.	.	.
CC1(C)Cc2ccccc2-c2nnc(SCC(=O)N3CCN(c4ccccc4)CC3)n21	-	10	-	-	-	9.3%	-	-	-
CSc1ccccc1NC(=O)c1ccccc1N(C)S(C)(=O)=O	-	8.2	-	-	-	10.0%	-	-	-
COc1cccc(/C=C/C(=O)NNC(=O)c2cc(C)oc2C)c1	-	-	-	-	-	.	.	.	.
Cc1ccc(Nc2ncnc3sccc23)c(C)c1	-	8	-	-	-	-	-	-	-
Cc1nnc(NC(=O)c2ccc(S(=O)(=O)N3CC(C)OC(C)C3)cc2)o1 (stereo not given)	-	-	-	-	-	.	.	.	.
CCOC(=O)c1ccc(C(=S)N2CCCC2)cc1	-	.	.	-	.	.	.	.	.
Cc1ccc(N2CCN(S(=O)(=O)N3CCOCC3)CC2)cc1C	-	-	-	-	-	.	.	.	.
Cc1ccc2c(c1)C(=O)C(=O)N2CC(=O)Nc1ccccc1NC(=O)c1ccccn1	-	15	-	-	-	-	-	-	-
Cc1sc2ncnc(NCC(C)(C)N3CCOCC3)c2c1C	-	8.7	-	-	-	-	-	-	-
O=C1CCCN1CCCNC(=S)Nc1ccccc1	-	-	-	-	-	.	.	.	.
